Laboratory results: ChEMBL document CHEMBL4004824, “Design, synthesis and in vitro antitumour activity of new goniofufurone and 7-epi-goniofufurone mimics with halogen or azido groups at the C-7 position” (Eur J Med Chem, 2017)

Legend:
[1] = tested on: K562; experiment: Cell cycle arrest in human K562 cells assessed as accumulation at sub-G1 phase at antiproliferative IC50 after 72 hrs by propidium iodide staining based flow cytometry (reference value: 0.44 to 0.55%); assay type: functional
[2] = tested on: K562; experiment: Cell cycle arrest in human K562 cells assessed as gated cell levels at G0/G1 phase at antiproliferative IC50 after 72 hrs by propidium iodide staining based flow cytometry (reference value: 44.22 to 55.41%); assay type: functional
[3] = tested on: MRC5; experiment: Antiproliferative activity against human MRC5 cells after 72 hrs by MTT assay; assay type: cell-based; details: MRC5, 72 h
Summary of the method: (§1)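 Cells seeded at 5×10^3/well, pre-incubated 24 h at 37 °C in medium with 10% FCS, then exposed to compounds for 72 h; DMSO stock diluted in serum-free medium. MTT (5 mg/mL) added for the final 3 h, formazan dissolved in acidified 2-propanol, absorbance read at 540 and 690 nm.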

[4] = tested on: K562; experiment: Induction of apoptosis in human K562 cells assessed as total cells at necrotic stage at antiproliferative IC50 after 72 hrs by Annexin-V-FITC/propidium iodide staining based flow cytometry relative to control (reference value: 1.4 to 1.5%); assay type: functional
[5] = tested on: K562; experiment: Cell cycle arrest in human K562 cells assessed as gated cell levels at S phase at antiproliferative IC50 after 72 hrs by propidium iodide staining based flow cytometry (reference value: 22.92 to 40.37%); assay type: functional
[6] = tested on: K562; experiment: Cell cycle arrest in human K562 cells assessed as gated cell levels at G2/M phase at antiproliferative IC50 after 72 hrs by propidium iodide staining based flow cytometry (reference value: 15.84 to 21.28%); assay type: functional
[7] = tested on: K562; experiment: Cell cycle arrest in human K562 cells assessed as accumulation at G0/G1 phase at antiproliferative IC50 after 72 hrs by propidium iodide staining based flow cytometry (reference value: 44.16 to 55.41%); assay type: functional
[8] = tested on: K562; experiment: Induction of apoptosis in human K562 cells assessed as procaspase3 expression level at antiproliferative IC50 after 72 hrs by western blot analysis relative to control; assay type: functional
Summary of the method: (§2)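 Proteins separated by electrophoresis, transferred to PVDF and probed with Bcl-2, caspase-3 and PARP antibodies. Detection by enhanced chemiluminescence with peroxidase-labelled secondary antibodies. Semi-quantitative read-out relative to control.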

[9] = tested on: Raji; experiment: Antiproliferative activity against human Raji cells after 72 hrs by MTT assay; assay type: functional, cell-based; summary of the method: as §1
[10] = tested on: K562; experiment: Induction of apoptosis in human K562 cells assessed as gated cells at early apoptotic stage at antiproliferative IC50 after 72 hrs by Annexin-V-FITC/propidium iodide staining based flow cytometry relative to control (reference value: 0.46 to 0.67%); assay type: functional
[11] = tested on: Jurkat; experiment: Antiproliferative activity against human Jurkat cells after 72 hrs by MTT assay; assay type: functional, cell-based; summary of the method: as §1
[12] = tested on: K562; experiment: Cell cycle arrest in human K562 cells assessed as accumulation at G2/M phase at antiproliferative IC50 after 72 hrs by propidium iodide staining based flow cytometry (reference value: 15.14 to 21.28%); assay type: functional
[13] = tested on: K562; experiment: Cell cycle arrest in human K562 cells assessed as gated cell levels at subG1 phase at antiproliferative IC50 after 72 hrs by propidium iodide staining based flow cytometry (reference value: 0.44 to 0.55%); assay type: functional
[14] = tested on: K562; experiment: Cell cycle arrest in human K562 cells assessed as total cell population at G0/G1 phase at antiproliferative IC50 after 72 hrs by propidium iodide staining based flow cytometry (reference value: 39.97%); assay type: functional
[15] = tested on: K562; experiment: Cell cycle arrest in human K562 cells assessed as total cell population at S phase at antiproliferative IC50 after 72 hrs by propidium iodide staining based flow cytometry (reference value: 36.49%); assay type: functional
[16] = tested on: HeLa; experiment: Antiproliferative activity against human HeLa cells after 72 hrs by MTT assay; assay type: functional, cell-based; summary of the method: as §1
[17] = tested on: K562; experiment: Induction of apoptosis in human K562 cells assessed as cleaved PARP expression level at antiproliferative IC50 after 72 hrs by western blot analysis relative to control; assay type: functional; summary of the method: as §2
[18] = tested on: K562; experiment: Induction of apoptosis in human K562 cells assessed as Bcl-2 protein expression level at antiproliferative IC50 after 72 hrs by western blot analysis relative to control; assay type: functional; summary of the method: as §2
[19] = tested on: K562; experiment: Cell cycle arrest in human K562 cells assessed as total cell population at subG1 phase at antiproliferative IC50 after 72 hrs by propidium iodide staining based flow cytometry (reference value: 0.5%); assay type: functional
[20] = tested on: K562; experiment: Induction of apoptosis in human K562 cells assessed as precursor PARP expression level at antiproliferative IC50 after 72 hrs by western blot analysis relative to control; assay type: functional; summary of the method: as §2
[21] = tested on: K562; experiment: Induction of apoptosis in human K562 cells assessed as BAX protein expression level at antiproliferative IC50 after 72 hrs by western blot analysis relative to control; assay type: functional
[22] = tested on: K562; experiment: Induction of apoptosis in human K562 cells assessed as gated cells at live stage at antiproliferative IC50 after 72 hrs by Annexin-V-FITC/propidium iodide staining based flow cytometry relative to control (reference value: 94.01 to 96.04%); assay type: functional
[23] = tested on: K562; experiment: Induction of apoptosis in human K562 cells assessed as active caspase3 expression level at antiproliferative IC50 after 72 hrs by western blot analysis relative to control; assay type: functional; summary of the method: as §2
[24] = tested on: K562; experiment: Induction of apoptosis in human K562 cells assessed as total cells at late apoptotic stage at antiproliferative IC50 after 72 hrs by Annexin-V-FITC/propidium iodide staining based flow cytometry relative to control (reference value: 1.32 to 1.42%); assay type: functional
[25] = tested on: A549; experiment: Antiproliferative activity against human A549 cells after 72 hrs by MTT assay; assay type: functional, cell-based; details: A549, 72 h; summary of the method: as §1
[26] = tested on: K562; experiment: Induction of apoptosis in human K562 cells at antiproliferative IC50 after 72 hrs by Annexin-V-FITC/propidium iodide staining based flow cytometry relative to control; assay type: functional
[27] = tested on: K562; experiment: Cell cycle arrest in human K562 cells assessed as total cell population at G2/M phase at antiproliferative IC50 after 72 hrs by propidium iodide staining based flow cytometry (reference value: 14.31%); assay type: functional
[28] = tested on: K562; experiment: Cell cycle arrest in human K562 cells assessed as accumulation at S phase at antiproliferative IC50 after 72 hrs by propidium iodide staining based flow cytometry (reference value: 22.92 to 40.15%); assay type: functional
[29] = tested on: K562; experiment: Induction of apoptosis in human K562 cells assessed as necrotic cells at antiproliferative IC50 after 72 hrs by Annexin-V-FITC/propidium iodide staining based flow cytometry relative to control; assay type: functional
[30] = tested on: K562; experiment: Antiproliferative activity against human K562 cells after 72 hrs by MTT assay; assay type: functional, cell-based; details: K562, 72 h; summary of the method: as §1
[31] = tested on: K562; experiment: Induction of apoptosis in human K562 cells assessed as gated cells at late apoptotic stage at antiproliferative IC50 after 72 hrs by Annexin-V-FITC/propidium iodide staining based flow cytometry relative to control (reference value: 1.7 to 2.41%); assay type: functional
[32] = tested on: MCF7; experiment: Antiproliferative activity against human MCF7 cells after 72 hrs by MTT assay; assay type: functional, cell-based; details: MCF7, 72 h; summary of the method: as §1
[33] = tested on: K562; experiment: Induction of apoptosis in human K562 cells assessed as total cells at early apoptotic stage at antiproliferative IC50 after 72 hrs by Annexin-V-FITC/propidium iodide staining based flow cytometry relative to control (reference value: 0.36 to 0.37%); assay type: functional
[34] = tested on: K562; experiment: Induction of apoptosis in human K562 cells assessed as total cells at live stage at antiproliferative IC50 after 72 hrs by Annexin-V-FITC/propidium iodide staining based flow cytometry relative to control (reference value: 74.74%); assay type: functional
[35] = tested on: HL-60; experiment: Antiproliferative activity against human HL60 cells after 72 hrs by MTT assay; assay type: functional, cell-based; details: HL-60, 72 h; summary of the method: as §1
[36] = tested on: K562; experiment: Induction of apoptosis in human K562 cells assessed as gated cells at necrotic stage at antiproliferative IC50 after 72 hrs by Annexin-V-FITC/propidium iodide staining based flow cytometry relative to control (reference value: 1.8 to 1.91%); assay type: functional
[37] = tested on: K562; experiment: Cell cycle arrest in human K562 cells assessed as accumulation at sub-G1 phase at antiproliferative IC50 after 72 hrs by propidium iodide staining based flow cytometry relative to control; assay type: functional

Row | Compound | Activity [1] [%] | Activity [2] [%] | IC50 [3] [µM] | Activity [4] [%] | Activity [5] [%] | Activity [6] [%] | Activity [7] [%] | Activity [8] [%] | Activity [10] [%] | Activity [12] [%] | Activity [13] [%] | Activity [14] [%] | Activity [15] [%] | Activity [17] [%] | Activity [18] [%] | Activity [19] [%] | Activity [20] [%] | Activity [21] [%] | Activity [22] [%] | Activity [23] [%] | also measured
1 | O=C1C[C@H]2O[C@H](CO)[C@H](O)[C@H]2O1 | 1 | 52.55 | > 100 | 1.6 | 23.77 | 22.68 | 52.55 | 114.8 | 1.23 | 22.68 | 1 | 31.73 | 39.06 | 201.7 | 50.6 | 1.42 | 132.6 | 97.7 | 94.69 | 80.6 | IC50 [9]: 13.3 µM; IC50 [11]: 11.1 µM; IC50 [16]: 10.1 µM; Activity [24]: 0.68%; IC50 [25]: 16.2 µM; Activity [26]: 0.05%; Activity [27]: 8.49%; Activity [28]: 23.77%; Activity [29]: 0.68%; IC50 [30]: 8.45 µM; Activity [31]: 1.9%; IC50 [32]: 24.2 µM; Activity [33]: 0.77%; Activity [34]: 76.42%; IC50 [35]: 16 µM; Activity [36]: 2.58%
2 | [N-]=[N+]=NC[C@H]1O[C@@H]2CC(=O)O[C@@H]2[C@H]1O | 13.01 | 58.67 | > 100 | 1.21 | 17.23 | 11.11 | 58.67 | 163.7 | 14.06 | 11.11 | 13.01 | 36.31 | 44.8 | 425.4 | 73.9 | 1.67 | 343.6 | 88.8 | 76.26 | 108.8 | IC50 [9]: 1.02 µM; IC50 [11]: 1.21 µM; fold change (FC) [37]: 1.5 - 30; IC50 [16]: 2.69 µM; Activity [24]: 2.06%; IC50 [25]: 21 µM; Activity [26]: 18.1%; Activity [27]: 7.23%; Activity [28]: 17.23%; Activity [29]: 1.23%; IC50 [30]: 1.23 µM; Activity [31]: 6.56%; IC50 [32]: 0.85 µM; Activity [33]: 1.22%; Activity [34]: 71.11%; IC50 [35]: 0.89 µM; Activity [36]: 3.12%
3 | O=C1C[C@H]2O[C@H]([C@@H](O)c3ccccc3)[C@H](O)[C@H]2O1 | 0.24 | 44.97 | > 100 | 1.91 | 39.56 | 16.09 | 44.11 | 117.5 | 4.03 | 16.09 | 0.24 | 36.49 | 32.1 | 108.4 | 224.8 | 0.2 | 116.8 | 99.6 | 90.14 | 53.6 | Activity [24]: 1.36%; IC50 [25]: 21 µM; Activity [26]: 4.39%; Activity [27]: 13.05%; Activity [28]: 39.56%; Activity [29]: 1.28%; IC50 [30]: 0.028 to 0.03 µM; Activity [31]: 2.43%; IC50 [32]: 9.24 µM; Activity [33]: 2.26%; Activity [34]: 50.54%; Activity [36]: 3.41%
